Data: ChEMBL document CHEMBL3352778, “HDX reveals unique fragment ligands for the vitamin D receptor” (Bioorg Med Chem Lett, 2014)
pIC50: −log10 of the molar value. Activity calls are given as the source filed them. No cut-off for these calls is given here.

Columns and labels:
[1] = Antagonist activity at human full length Flag-tagged RXR/His-tagged VDR by Alphascreen assay
How it was run: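 Antagonist-mode AlphaScreen assay: a non-secosteroidal VDR agonist was added to form the VDR/RXR/DRIP205 complex. Fragments were then added at 10 doses spanning 0.025–500 µM. Dissociation of the complex was quantified as loss of proximity signal on a multilabel reader, and dose–response curves were fitted.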

Homo sapiens = organism: Homo sapiens; assay: Agonist activity at human full length Flag-tagged RXR/His-tagged VDR assessed as ability to recruit coactivator DRIP205 up to 500 uM by Alphascreen assay
How it was run: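 AlphaScreen proximity assay of the RXR–VDR complex run in agonist mode, i.e. without any added VDR agonist. Read-out is the proximity signal produced when coactivator peptide DRIP205 is recruited to the VDR–RXR complex. Fragments were tested at concentrations up to 500 µM.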

Row | pIC50 [1] | Activity (Homo sapiens) | SMILES
1 | 5.56 | inactive | O=C(O)C1CSC=C(c2ccccc2)N1 (stereo unspecified)
2 | 5.89 | inactive | OC(c1ccc(-c2cccs2)cc1)(C(F)(F)F)C(F)(F)F
3 | 6.71 | inactive | Cn1c(=O)c2nc(-c3cccc(O)c3O)nnc2n(C)c1=O
4 | 5.27 | inactive | Nc1ccc2c(c1)N=C(O)CN2
5 | 4.36 | inactive | Oc1cnn(-c2ccccc2)c1Cl
6 | 6.00 | inactive | CCn1c(O)cc(C)cc1=O
7 | 3.36 | inactive | O=C1CC=C(c2ccccc2)O1
8 | 4.70 | inactive | CCC1CCCCN1CC(=O)c1cccs1 (stereo unspecified)
9 | 4.17 | inactive | Oc1cc(-c2ccc(Cl)cc2)no1
10 | 4.85 | inactive | Oc1coc(-c2ccccc2)c1
11 | 5.17 | inactive | Oc1csc2ccccc12
12 | 4.78 | inactive | O=C(O)/C=C(/c1ccccc1)c1cccs1
13 | 5.16 | inactive | O=C1CCCC=C(Cl)N1c1ccccc1
